Source: PubChem
An excerpt weighted towards active compounds, which were near 1.5% of everything screened.
NR2E3 ag-1 – inhibitors of NR2E3-RetCOR corepressor binding, primary screen, NR2E3 agonist project, biochemical, TR-FRET, GST-NR2E3, biotin-RetCOR; AID 2300, 2010; 1536-well; Photoreceptor-specific nuclear receptor (Homo sapiens), Q9Y5X4; hit rate 0.12% among 320,000; inhibition of corepressor binding, % at 4.78 µM;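 active means percent inhibition above the cutoff of mean plus 3 SD of all tested compounds, set per screening campaign, cut at about 20% in these data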;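 further: 0% = DMSO wells and 100% = biotin wells as full block of FRET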
Target sequence (Q9Y5X4 whole entry, looked up): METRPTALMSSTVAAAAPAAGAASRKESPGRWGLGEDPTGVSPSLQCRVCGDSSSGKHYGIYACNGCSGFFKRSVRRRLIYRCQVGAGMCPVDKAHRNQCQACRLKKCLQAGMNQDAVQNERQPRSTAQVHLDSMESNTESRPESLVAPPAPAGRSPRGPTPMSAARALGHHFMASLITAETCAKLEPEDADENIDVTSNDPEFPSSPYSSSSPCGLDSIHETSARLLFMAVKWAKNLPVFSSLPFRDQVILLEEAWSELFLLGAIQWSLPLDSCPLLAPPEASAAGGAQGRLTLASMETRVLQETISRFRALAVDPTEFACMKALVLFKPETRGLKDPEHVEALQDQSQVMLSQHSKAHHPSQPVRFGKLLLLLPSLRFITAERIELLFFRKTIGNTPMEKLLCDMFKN
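Test system – NR2E3–RetCOR corepressor complex · Quantity – NR2E3 fusion 1.35 nM · Buffer or medium – Tris pH 7.5 · Incubation – Compound–protein incubation for 5 h at 4 °C · Technique – TR-FRET, Eu(K)-anti-GST donor, streptavidin-D2 acceptor, ex 340, em 617/671 nm · Evaluation – percent inhibition of 671/617 nm emission ratio versus biotin and DMSO controls · Plate – 1536-well format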
PG9 binder – binders of HIV-1 gp120 antibody PG9, primary screen, biochemical, TR-FRET; HIV-1 gp120 / PG9 antibody interaction; TR-FRET gp120-PG9 antibody binding; inhibition, % at 6.7 µM; hit rate 0.43% among 360,000; AID 624416, 2012; in the data active means inhibition above about 8.5%
NR1D1 modulator – modulators of Rev-erb alpha DNA binding, primary screen, biochemical, FITC-DNA, fluorescence polarization, uHTS; Rev-erbα–FITC-DNA binding, 90 min; Nuclear receptor subfamily 1 group D member 1 (Homo sapiens), P20393; AID 1259318, 2017; activity, % at 10 µM; hit rate 0.79% among 370,000;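 active means activity above about 14%, limit read from the data; passing the limit was not always enough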;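 further: 0% = DMSO wells with 35 nM protein and 100% = DMSO wells with 750 nM protein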
NR2E3 ag-2 – NR2E3 agonists in two-hybrid cells, primary screen, cell-based, luminescence, CHO-S, Gal4-NCOR/VP16-NR2E3 | luciferase | inhibition of corepressor binding, % at 3.98 µM | Photoreceptor-specific nuclear receptor (Homo sapiens), Q9Y5X4 | hit rate 0.35% among 360,000;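 active means inhibition above the mean of all tested compounds plus 3 SD, cut at about 70% in these data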;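 further: 0% = DMSO with NR2E3 transfected cells and 100% = cells lacking NR2E3 construct; higher means lower luciferase signal from less NR2E3 corepressor binding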
Rev-erbA confirm – modulators of Rev-erb alpha DNA binding, confirmation, biochemical, FITC-DNA, fluorescence polarization, single point | activation, % at 25 µM | shares compounds with NR1D1 modulator | hit rate 61% among 3,000 | AID 1259319, 2017 | 90 min;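 active means activation at or above a set limit, or at least 3 SD above the negative control mean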;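 further: 0% = 35 nM protein with DMSO and 100% = 750 nM protein high control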
RORg counter – modulation of RORgamma DNA binding, dose response, counter-screen for Rev-erb alpha modulator project, biochemical, fluorescence polarization, FITC-DNA; AID 1259320, 2017; hit rate 8% among 910; purified RORgamma protein-FITC-DNA binding; IC50, µM; shares compounds with NR1D1 modulator;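 active means Compounds whose fitted half-maximal concentration for disrupting protein-DNA binding is below 10 micromolar; the record names Rev-erb in its text, so the target is in doubt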
Starred values were filed as active, the others as inactive; i = inactive; . = no result shown.

SMILES	NR2E3 ag-1	PG9 binder	NR1D1 modulator	NR2E3 ag-2	Rev-erbA confirm	others
CC(=O)Nc1cccc(NC(=O)CSc2nc(C)c(C)c(C)c2C#N)c1	-1	1	-6	4	.
CC(=O)c1cc(NC(=O)c2ccc(Cl)cc2)c(=O)oc1/C=C/N(C)C	-3	-10	26*	-6	29*
O=S(Cc1cc(Sc2ccccc2)nc(-c2ccccc2)n1)c1ccccc1 (stereo not given)	6	-2	25*	-49	16
CCCCN(CCCC)C(=O)C1(P(=O)(c2ccccc2)c2ccccc2)CCC1	2	0	-2	14	.
CCCOC(=O)CSc1nc(N)c(C#N)c(-c2ccco2)c1C#N	2	0	-2	-1	.
O=C(NC12CC3CC(CC(C3)C1)C2)c1cc(F)c(F)c(F)c1F	0	-2	0	-2	.
Cc1ccc(S(=O)(=O)N2c3ccccc3C[C@H]2CC=C(c2ccccc2)c2ccccc2)cc1	.	.	9	.	.
CCc1ccc(NS(=O)(=O)c2ccc(OC)c(C)c2)cc1	1	2	-2	7	.
COc1ccc(CN(C)C(=O)c2cc(-c3ccccc3)nc3ccc(C)cc23)c(OC)c1	.	-1	6	-7	.
CC1(C)Cc2c(c(-c3ccccc3)nc3[nH][nH]c(=O)c23)CO1	-1	-5	-6	-3	.
CC1=CS/C(=C(/C#N)C(=O)NCc2ccco2)N1c1ccccc1	5	3	-8	-21	.
CCn1c(/C=C/c2c[nH]c3ccccc23)nc2ccccc2c1=O	1	-1	1	-105	.
COc1ccc(-c2ccc3sc4ccccc4c(=O)c3c2)cn1	2	0	58*	-131	61*	RORg counter=>40
O=C1C=C(/C=C/C2C=CC=CC2)C[C@@H](c2ccc(Cl)cc2)C1 (stereo not given in full)	0	-1	-3	-5	.
COCC1=C(C(=O)OC(C)OC(=O)OC(C)C)N2C(=O)[C@@H](NC(=O)/C(=N/OC)c3csc(N)n3)[C@H]2SC1 (stereo not given in full)	.	.	6	.	.
COC(=O)C[C@@H]1CC[C@H]2[C@@H](COc3ccc(NC(=O)NC(C)C)cc3C(=O)N2C)O1	.	.	2	.	.
CCn1ccnc1CN(C)C(=O)C1CCC(=O)N(CCc2cccc(F)c2)C1 (stereo not given)	2	-1	1	-23	.
COc1cccc(-n2nnnc2SCC(=O)Nc2ccc3c(c2)OCCO3)c1	-1	2	30*	-5	46*	RORg counter=i
Cc1ccc(C(=O)Oc2ccc(-c3nccc(-c4ccccn4)n3)cc2)cc1	2	1	20*	-61	15
Cc1ccc(OCC(=O)Nc2ccc(Cl)cc2)c(-n2nc3ccccc3n2)c1	3	0	69*	-4	10
CN(Cc1ccccc1)Cc1nc2c(c(=O)n(C)c(=O)n2C)n1Cc1ccccc1Cl	0	1	31*	-10	50*
Cc1cc(NC(=O)CSc2nc(-c3ccccc3Cl)nc3c2c(=O)n(C)c(=O)n3C)no1	2	1	28*	0	7
O=c1[nH]c(=O)c2cc3ccccc3nc2[nH]1	.	0	-1	7	.
COC(=O)c1cc(S(=O)(=O)N2CCC(c3ccccc3)C2)c[nH]1 (stereo not given)	3	-1	2	33	.
O=[N+]([O-])c1cc([N+](=O)[O-])c(Oc2cccnc2Br)cc1NN1CCCCC1	0	0	16*	-1	-1
SMILES	NR2E3 ag-1	PG9 binder	NR1D1 modulator	NR2E3 ag-2	Rev-erbA confirm	others
O=C1c2ccccc2C(=O)N1CCC#Cc1ccc2cc(CCCO)oc(=O)c2c1	.	1	16*	29	0
CN1C2=N[C@H](c3ccc(Br)cc3)CC(=O)N2/C(=C\c2ccccc2)[C@@H]1c1ccccc1	.	.	-1	.	.
Cc1cc(C)c2nc(SCC(=O)NCC3CCCO3)c(C#N)cc2c1 (stereo not given)	-2	-1	60*	-6	42*	RORg counter=>40
COc1ccc(-c2cc(C(F)(F)F)c(C#N)c(SCC(=O)Nc3nc(C)co3)n2)cc1	4	.	47*	3	43*	RORg counter=>40
CCOc1cccc2cc(-c3cn4cc(C)ccc4n3)c(=O)oc12	1	3	53*	-42	25*
CSC1=C(C#N)C(c2ccccc2Cl)C2=C(N1)c1ccccc1C2=O (stereo not given)	2	0	62*	-5	20*
O=C1Nc2ccccc2C1Cc1ccccc1 (stereo not given)	1	-1	-7	-3	.
Cc1cccnc1NC(=O)c1c(O)c2cccc3c2n(c1=O)CCC3	4	0	-1	-7	.
N#C/C(=C\c1ccc(N2CCOCC2)o1)C(=O)NCC1CCCO1 (stereo not given)	-5	-17	21*	-23	13
CCC(=O)N=c1sc2c(OC)ccc(OC)c2n1C	3	0	47*	-27	30*	RORg counter=>40
COc1ccc(S(=O)(=O)N2CCc3ccccc32)cc1C(=O)Nc1ccc(NC(C)=O)cc1	.	1	58*	-27	41*	RORg counter=>40
COc1cccc(C2C(C(C)=O)=C(O)C(=O)N2CCc2c[nH]c3ccccc23)c1 (stereo not given)	1	-4	-6	-34	.
COc1cccc(NC(=O)CSc2nnc3ccc(-c4ccccn4)nn23)c1	.	0	35*	-8	-3
CCCn1c(CN(C)Cc2ccccc2)nc2c1c(=O)n(C)c(=O)n2C	0	1	-5	21	.
CCCCc1nnc(NC(=O)C2CCN(c3ncnc4sc(C)c(C)c34)CC2)s1	0	4	19*	3	11
COc1ccc2c(c1)-c1c(ssc1=S)C(C)(C)N2C(=O)CSC1=NCCS1	-2	0	21*	10	30*
Cc1cccc(N(C)S(=O)(=O)c2ccc3[nH]cc(C(=O)N4CCOCC4)c(=O)c3c2)c1	4	4	-1	-10	.
COc1cc(/C=C2/SC(=Nc3ccc(O)cc3)NC2=O)cc(OC)c1O	4	-10	4	11	.
Cc1ccc(C(=O)CSc2ncnc3sc4c(c23)CCCC4)cc1	0	-1	34*	-22	18*
CC[C@H](CCCCCC#N)CCC(=O)N(c1ccccc1)c1ccccc1	.	.	0	.	.
COc1ccc(C(C)(C)C)cc1NC(=O)COC(=O)c1cc(SC)ccc1Cl	-3	-2	-3	-25	.
